The species entered for series [1] is Mus musculus. The series can be described thus: Inhibition of TLR4/IL-1R in BALB/c mouse BMDM assessed as downregulation of LPS-stimulated MyD88 protein expression at 5 ug/mL after 20 hrs by Western blotting analysis relative to control. In a few lines:
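Bone marrow macrophages were treated 20 h with medium, compound (1 or 5 μg/mL) or LPS (100 ng/mL) and lysed in modified RIPA buffer. Protein (30 μg) was separated on Bis-Tris gels, and MyD88 and GAPDH were detected by Western blot with ECL. Densitometric MyD88:GAPDH ratio was normalized to the RPMI value, from six analyses.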
A general note: Immunoblotting shows a protein as a band on a membrane.

Series [2] in a line: Cytotoxicity against mouse BMDC assessed as reduction in cell viability.
For series [3], the system named is Mus musculus. The series can be described thus: Antiinflammatory activity in DBA/1 mouse collagen-induced arthritis model assessed as reduction in serum level of IL-17 at 50 ug/kg, sc administered 2 days prior to collagen challenge continued till day 21 post collagen challenge by ELISA. In kind it is functional, organism-based. In outline:
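Serum IL-17 was measured by ELISA in CIA mice dosed subcutaneously (1 μg/dose or PBS) on days −2, 0 and 21. Values are the mean of triplicate analyses per individual mouse (PBS n = 12, treated n = 13).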

Series [4] concerns Mus musculus. The series can be described thus: Antiinflammatory activity in DBA/1 mouse collagen-induced arthritis model assessed as reduction in number of PMA/ionomycin-stimulated CD4+ T cells expressing IL-17 at 50 ug/kg, sc administered 2 days prior to collagen challenge continued till day 21 post collagen challenge by flow cytometric analysis relative to control. In kind it is functional, organism-based. The conditions noted are these: T-cell. In a few lines: (§1)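 CIA mice given test agent (1 μg/dose) or PBS subcutaneously on days −2, 0 and 21. Draining lymph node cells (10^6/mL) in complete RPMI were stimulated ± 50 ng/mL PMA plus 500 ng/mL ionomycin, with 10 μg/mL brefeldin A for 5 h at 37 °C. Cells were surface-stained for CD4, CD8 and γδ, fixed and permeabilized, then stained for intracellular IFNγ and IL-17A. Gating used isotype controls. Cell numbers per individual mouse; naive n = 7, treated groups n = 13.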
On the technique in general: In flow cytometry, cells or beads pass a laser one at a time.

The subject of series [5] is Mus musculus. The series can be described thus: Antiinflammatory activity in DBA/1 mouse collagen-induced arthritis model assessed as effect on number of PMA/ionomycin-stimulated gammadelta+ T cells expressing IFNgamma at 50 ug/kg, sc administered 2 days prior to collagen challenge continued till day 21 post collagen challenge by flow cytometric analysis relative to control. In kind it is functional, organism-based. The conditions noted are these: T-cell.

The subject of series [6] is Mus musculus. The series can be described thus: Antiinflammatory activity in DBA/1 mouse collagen-induced arthritis model assessed as reduction in number of PMA/ionomycin-stimulated total DLN cells expressing IFNgamma at 50 ug/kg, sc administered 2 days prior to collagen challenge continued till day 21 post collagen challenge by flow cytometric analysis relative to control. In kind it is functional, organism-based. In a few lines:
as §1

The subject of series [7] is Mus musculus. The series can be described thus: Antiinflammatory activity in DBA/1 mouse collagen-induced arthritis model assessed as reduction in number of CD4+ T cells at 50 ug/kg, sc administered 2 days prior to collagen challenge continued till day 21 post collagen challenge. In kind it is functional, organism-based. The conditions noted are these: T-cell. In a few lines:
(§2)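 Dosing was 1 μg/dose or PBS given subcutaneously on days −2, 0 and 21 of CIA. Total, CD4+, CD8+ and γδ T cell numbers in draining lymph nodes were counted by flow cytometry for each mouse. Naive mice not exposed to collagen served as a further control (naive n = 7; PBS and treated n = 13).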

In series [8] the test system is Mus musculus. The series can be described thus: Antiinflammatory activity in DBA/1 mouse collagen-induced arthritis model assessed as reduction in total number of DLN cells at 50 ug/kg, sc administered 2 days prior to collagen challenge continued till day 21 post collagen challenge. The series is classed as functional, organism-based. In a few lines: as §2
The subject of series [9] is Mus musculus. The series can be described thus: Antiinflammatory activity in DBA/1 mouse collagen-induced arthritis model assessed as reduction of high disease scores at 50 ug/kg, sc administered 2 days prior to collagen challenge continued till day 21 post collagen challenge. In kind it is functional, organism-based. In outline: (§3)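 Collagen-induced arthritis mice were dosed subcutaneously (1 μg/dose) or given PBS on days −2, 0 and 21. Arthritis was scored clinically and hind paw width measured. Incidence was the % of mice with severity score ≥2 (cumulative) or ≥4 (high score). Results are mean ± SEM. Scores n = 13 per group, pooled from two experiments; paw width n = 7, from a single experiment.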

In series [10] the test system is Mus musculus. The series can be described thus: Antiinflammatory activity in DBA/1 mouse collagen-induced arthritis model assessed as reduction of disease incidence at 50 ug/kg, sc administered 2 days prior to collagen challenge continued till day 21 post collagen challenge. The series is classed as functional, organism-based. In a few lines:
as §3

For series [11], the system named is Mus musculus. The series can be described thus: Antiinflammatory activity in DBA/1 mouse collagen-induced arthritis model assessed as reduction of disease scores at 50 ug/kg, sc administered 2 days prior to collagen challenge continued till day 21 post collagen challenge. In kind it is functional, organism-based. In a few lines:
as §3

Series [12] addresses T1, Toll-like receptor 4 (Mus musculus) (UniProt Q9QUK6).
T1 sequence (whole entry): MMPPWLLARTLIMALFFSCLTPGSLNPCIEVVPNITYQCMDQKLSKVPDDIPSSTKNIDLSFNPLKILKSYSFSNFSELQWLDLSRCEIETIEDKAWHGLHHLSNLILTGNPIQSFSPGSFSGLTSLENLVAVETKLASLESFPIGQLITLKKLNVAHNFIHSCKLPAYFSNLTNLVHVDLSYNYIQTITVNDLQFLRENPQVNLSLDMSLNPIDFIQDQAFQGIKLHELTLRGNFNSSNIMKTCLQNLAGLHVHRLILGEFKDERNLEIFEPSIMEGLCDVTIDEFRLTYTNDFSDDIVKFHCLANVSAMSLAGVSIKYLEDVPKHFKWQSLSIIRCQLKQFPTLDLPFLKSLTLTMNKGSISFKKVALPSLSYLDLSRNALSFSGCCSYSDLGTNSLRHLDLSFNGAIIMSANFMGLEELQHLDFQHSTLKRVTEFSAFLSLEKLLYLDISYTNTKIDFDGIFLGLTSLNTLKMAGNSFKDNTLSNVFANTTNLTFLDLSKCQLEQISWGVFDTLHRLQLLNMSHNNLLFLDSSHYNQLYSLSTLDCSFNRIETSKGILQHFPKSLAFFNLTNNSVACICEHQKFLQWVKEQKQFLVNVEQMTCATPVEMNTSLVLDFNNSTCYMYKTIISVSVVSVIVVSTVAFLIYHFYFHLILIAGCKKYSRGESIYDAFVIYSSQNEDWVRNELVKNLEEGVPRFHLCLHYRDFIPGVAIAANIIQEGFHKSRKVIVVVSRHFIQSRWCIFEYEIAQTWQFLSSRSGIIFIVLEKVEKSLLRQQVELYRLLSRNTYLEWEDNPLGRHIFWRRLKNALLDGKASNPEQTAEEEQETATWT
The series can be described thus: Inhibition of TLR4 in BALB/c mouse BMDM assessed as downregulation of LPS-stimulated IL-6 level at 5 ug/ml preincubated for 18 hrs followed by LPS challenge measured after 24 hrs by ELISA relative to control. In outline: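 BALB/c male bone marrow macrophages were differentiated 7 days with L929 supernatant (≥99% CD11b+/F4/80+). Cells were plated at 2 × 10^5/well in triplicate, rested overnight, and given compounds at 5 μg/mL for 18 h. They were then stimulated with 100 ng/mL S. minnesota LPS, 10 ng/mL Pam3CSK4 (BLP) or 0.01 μM CpG for 24 h. Supernatant IL-12p40 and IL-6 were measured by ELISA (sensitivity 16 pg/mL).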

Calls of active or inactive are those of the source. Unless noted, the rule behind the calls is not given here.

Regarding `CN(C)CCS(=O)(=O)Cc1ccc(Br)cc1`, in [1], the fold change (FC) amounted to 0.736. Moreover, in series [2], the Activity entry is reported as “Non-toxic”. Besides, the result in series [3] and in series [5] was inactive. The result in [4], in [6], in series [7], in series [8], in series [9] and in series [10] was Active. Moreover, the result in series [11] was Active. The inhibition result in [12] was “Active”.

(Values after ChEMBL document CHEMBL3108700, “Designing anti-inflammatory drugs from parasitic worms: a synthetic small molecule analogue of the Acanthocheilonema viteae product ES-62 prevents development of collagen-induced arthritis” (J Med Chem, 2013).)
